Consider two compounds from article PMC12988600 (AAPS PharmSciTech, 2019).

Converted amounts (≈) assume the structure as drawn.

Data set [1] relates to ERL-resistant HCC827 cells. Briefly: In vitro cytotoxicity, crystal violet. The conditions noted are these: 48 h. The class given is cell-based.
Data set [2] deals with HCC 827/ERL cells. Briefly: Annexin V-FITC apoptosis assay, flow cytometry. The class given is cell-based. The conditions noted are these: HCC827/ERL cells, 48 h, VA 0.5 mM where present.
The nature of data set [3]: In vitro dissolution, USP apparatus II. The conditions noted are these: within 5 min. The class given is physicochemical. The procedure, abridged: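 USP II paddle dissolution at 37 ± 0.5°C and 75 rpm in 500 ml of 0.1 N HCl, FaSSIF or FeSSIF. Plain drug or liquisolid formulation was added at 50 mg drug-equivalent. Aliquots were taken at […], with the medium replaced each time. Samples were centrifuged at 10,000 rpm for 10 min and the supernatant was quantified by HPLC-DAD at 246 nm.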

Data set [4] is described as follows: Saturation solubility of ERL batches in water. In kind it is physicochemical.
The conditions of data set [5]: human; cited from earlier work.

Take `CCCC(CCC)C(=O)O` [VA, 2-propylpentanoic acid]: the Cell killing entry in data set [1] (0.5 mM) is “did not show significant cell killing”. Also, in data set [2], the Apoptotic cells entry is on record as “poor apoptotic effect”.
In the case of `C#Cc1cccc(Nc2ncnc3cc(OCCOC)c(OCCOC)cc23)c1` [ERL, Erlotinib], the “% drug dissolved” value amounted to 1.1% in data set [3] (FaSSIF) and 13% in data set [3] (FeSSIF). For the same compound, the solubility (as a rule, how much of the substance goes into solution per volume) at 24 h in data set [4] came to 0.7 µg/mL (≈ 1.78 µM). Besides, in data set [1] (25 μM (highest concentration)), the “% cell killing” value is given as below 15%. Also, the “Absorbed after oral administration” value in data set [5] is “about 60%”.
